According to ChEMBL document CHEMBL4011653, “Design, Synthesis, and Evaluation of Novel Prodrugs of Transition State Inhibitors of Norovirus 3CL Protease” (J Med Chem, 2017):
pEC50, pIC50: −log10 of the molar value.

Key:
[1] = Protein binding in mouse serum at 25 to 100 uM after 4 hrs by LC-MS method; assay type: ADME, cell-free; details: read-out: PB (converted)
[2] = Selectivity index, ratio of CC50 for human HeLa cells to EC50 for norovirus
[3] = Metabolic stability of mouse liver microsomes assessed as amount of parent compound remaining at 25 to 100 uM after 1 hr in the presence of NADPH by LC-MS method; assay type: ADME, microsome; details: read-out: Stability
Summary of the method: (§1)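 Compound at 25 or 100 μM was incubated with mouse or human liver microsomes plus NADPH for 1 h at 37 °C. The remaining aldehyde form was quantified by LC/MS.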

Norovirus = experiment: Antiviral activity against Norovirus infected in human HG23 cells assessed as inhibition of viral replication after 48 hrs by quantitative RT-PCR method; assay type: functional, cell-based; details: HG23, 48 h
[4] = Metabolic stability of human liver microsomes assessed as amount of parent compound remaining at 25 to 100 uM after 1 hr in the presence of NADPH by LC-MS method; assay type: ADME, microsome; details: read-out: Stability; summary of the method: as §1
[5] = Inhibition of Norovirus 3CL protease using Edans-DFHLQ/GP-Dabcyl as substrate after 30 mins by FRET assay
Summary of the method: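 Norovirus 3CL protease was preincubated with serial compound dilutions up to 100 μM, or DMSO, for 30 min at 37 °C. Edans-DFHLQ/GP-Dabcyl substrate was then added. Buffer was 20 mM HEPES pH 8, 200 mM NaCl, 0.4 mM EDTA, 60% glycerol and 6 mM DTT. Fluorescence (ex 360/em 460 nm) was read for 1 h, minus the no-protease background. IC50 came from variable-slope curve fits.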

HeLa = experiment: Cytotoxicity against human HeLa cells assessed as cell viability after 72 hrs by MTT assay; assay type: functional
[6] = Protein binding in human serum at 25 to 100 uM after 4 hrs by LC-MS method; assay type: ADME, cell-free; details: read-out: PB (converted)
[7] = Metabolic stability in human serum assessed as amount of parent compound remaining at 25 to 100 uM at 37 degC after 1 hr by LC-MS analysis; assay type: ADME, cell-free; details: read-out: Stability
[8] = Metabolic stability in mouse serum assessed as amount of parent compound remaining at 25 to 100 uM at 37 degC after 1 hr by LC-MS analysis; assay type: ADME, cell-free; details: read-out: Stability
Serum = experiment: Prodrug activation in human serum assessed as 3-chlorobenzyl (S)-3-cyclohexyl-1-oxo-1-((S)-1-oxo-3-((S)-2-oxopyrrolidin-3-yl)propan-2-ylamino)propan-2-ylcarbamate formation by measuring parent compound half life at 25 to 100 uM by LC-MS method; assay type: ADME, cell-free
[9] = Prodrug activation in human HG23 cells assessed as 3-chlorobenzyl (S)-3-cyclohexyl-1-oxo-1-((S)-1-oxo-3-((S)-2-oxopyrrolidin-3-yl)propan-2-ylamino)propan-2-ylcarbamate formation by LC-MS method; assay type: ADME, cell-based

| pEC50 (Norovirus) | pIC50 [5] | Structure (SMILES) | other results |
| --- | --- | --- | --- |
| 7.70 | 7.00 | O=C[C@H](C[C@@H]1CCNC1=O)NC(=O)[C@H](CC1CCCCC1)NC(=O)OCc1cccc(Cl)c1 | fraction unbound at 4 h, up to 100 µM [1]: 0.02; selectivity ratio [2]: 2800; remaining at 1 h, up to 100 µM [3]: 40%; remaining at 1 h, up to 100 µM [4]: 63%; CC50 (HeLa): 56.1 µM; fraction unbound at 4 h, up to 100 µM [6]: 0.02 |
| 7.70 | 7.00 | O=C(N[C@@H](CC1CCCCC1)C(=O)N[C@@H](C[C@@H]1CCNC1=O)C(O)S(=O)(=O)O)OCc1cccc(Cl)c1 (some centres undefined) | fraction unbound at 4 h, up to 100 µM [1]: 0.03; selectivity ratio [2]: 2480; remaining at 1 h, up to 100 µM [3]: 35%; remaining at 1 h, up to 100 µM [7]: 0%; remaining at 1 h, up to 100 µM [4]: 54%; CC50 (HeLa): 49.6 µM; fraction unbound at 4 h, up to 100 µM [6]: 0.04; remaining at 1 h, up to 100 µM [8]: 0% |
| 6.52 | 6.10 | CC(C)C[C@H](NC(=O)OCc1ccccc1)C(=O)N[C@@H](C[C@@H]1CCNC1=O)C(O)S(=O)(=O)O (some centres undefined) | fraction unbound at 4 h, up to 100 µM [1]: 0.29; selectivity ratio [2]: > 667; remaining at 1 h, up to 100 µM [3]: 82%; remaining at 1 h, up to 100 µM [7]: 2%; remaining at 1 h, up to 100 µM [4]: 92%; CC50 (HeLa): > 200 µM; fraction unbound at 4 h, up to 100 µM [6]: 0.35; remaining at 1 h, up to 100 µM [8]: 18% |
| 5.89 | 5.43 | CCCC(=O)OC([C@H](C[C@@H]1CCNC1=O)NC(=O)[C@H](CC(C)C)NC(=O)OCc1ccccc1)S(=O)(=O)O (some centres undefined) | – |
| 7.40 | 6.30 | COC(=O)C(NC(=O)OC([C@H](C[C@@H]1CCNC1=O)NC(=O)[C@H](CC1CCCCC1)NC(=O)OCc1cccc(Cl)c1)S(=O)(=O)O)C(C)C (some centres undefined) | – |
| 7.60 | 6.10 | COC(=O)C(C)NC(=O)OC([C@H](C[C@@H]1CCNC1=O)NC(=O)[C@H](CC1CCCCC1)NC(=O)OCc1cccc(Cl)c1)S(=O)(=O)O (some centres undefined) | – |
| 7.52 | 6.05 | CCCCCCCC(=O)OC([C@H](C[C@@H]1CCNC1=O)NC(=O)[C@H](CC1CCCCC1)NC(=O)OCc1cccc(Cl)c1)S(=O)(=O)O (some centres undefined) | – |
| 6.52 | 5.55 | CCCCCC(=O)OC([C@H](C[C@@H]1CCNC1=O)NC(=O)[C@H](CC(C)C)NC(=O)OCc1ccccc1)S(=O)(=O)O (some centres undefined) | – |
| 6.52 | 5.74 | COC(=O)C(C)NC(=O)OC([C@H](C[C@@H]1CCNC1=O)NC(=O)[C@H](CC(C)C)NC(=O)OCc1ccccc1)S(=O)(=O)O (some centres undefined) | – |
| 7.60 | 6.10 | CCCCCCOC(=O)OC([C@H](C[C@@H]1CCNC1=O)NC(=O)[C@H](CC1CCCCC1)NC(=O)OCc1cccc(Cl)c1)S(=O)(=O)O (some centres undefined) | – |
| 7.60 | 7.00 | CCC(=O)OC([C@H](C[C@@H]1CCNC1=O)NC(=O)[C@H](CC1CCCCC1)NC(=O)OCc1cccc(Cl)c1)S(=O)(=O)[O-].[Na+] (some centres undefined) | selectivity ratio [2]: 4480; t1/2 (Serum): 25 min; remaining at 1 h, up to 100 µM [3]: 17%; remaining at 1 h, up to 100 µM [7]: 52%; remaining at 1 h, up to 100 µM [4]: 11%; CC50 (HeLa): 112 µM; remaining at 1 h, up to 100 µM [8]: 0% |
| 6.10 | 5.14 | CC(C)C[C@H](NC(=O)OCc1ccccc1)C(=O)N[C@@H](C[C@@H]1CCNC1=O)C(OC(=O)c1ccccc1)S(=O)(=O)O (some centres undefined) | – |
| 6.70 | 5.12 | CC(=O)OC([C@H](C[C@@H]1CCNC1=O)NC(=O)[C@H](CC1CCCCC1)NC(=O)OCc1ccccc1)S(=O)(=O)O (some centres undefined) | – |
| 6.15 | 5.12 | CCC(=O)OC([C@H](C[C@@H]1CCNC1=O)NC(=O)[C@H](CC(C)C)NC(=O)OCc1ccccc1)S(=O)(=O)O (some centres undefined) | – |
| 6.40 | 5.60 | COC(=O)C(NC(=O)OC([C@H](C[C@@H]1CCNC1=O)NC(=O)[C@H](CC(C)C)NC(=O)OCc1ccccc1)S(=O)(=O)O)C(C)C (some centres undefined) | – |
| 6.52 | 5.46 | CC(C)C[C@H](NC(=O)OCc1ccccc1)C(=O)N[C@@H](C[C@@H]1CCNC1=O)C(OC(=O)C(C)C)S(=O)(=O)O (some centres undefined) | – |
| 6.70 | 4.99 | COC(=O)C(C)NC(=O)OC([C@H](C[C@@H]1CCNC1=O)NC(=O)[C@H](CC1CCCCC1)NC(=O)OCc1ccccc1)S(=O)(=O)O (some centres undefined) | – |
| 7.52 | 6.52 | CC(C)C(=O)OC([C@H](C[C@@H]1CCNC1=O)NC(=O)[C@H](CC1CCCCC1)NC(=O)OCc1cccc(Cl)c1)S(=O)(=O)O (some centres undefined) | – |
| 5.85 | 5.46 | CCCCC(=O)OC([C@H](C[C@@H]1CCNC1=O)NC(=O)[C@H](CC(C)C)NC(=O)OCc1ccccc1)S(=O)(=O)O (some centres undefined) | – |
| 6.40 | 5.51 | COC(=O)CNC(=O)OC([C@H](C[C@@H]1CCNC1=O)NC(=O)[C@H](CC(C)C)NC(=O)OCc1ccccc1)S(=O)(=O)O (some centres undefined) | – |
| 7.82 | 7.00 | CCCCCC(=O)OC([C@H](C[C@@H]1CCNC1=O)NC(=O)[C@H](CC1CCCCC1)NC(=O)OCc1cccc(Cl)c1)S(=O)(=O)O (some centres undefined) | selectivity ratio [2]: 5470; remaining at 1 h, up to 100 µM [3]: 38%; remaining at 1 h, up to 100 µM [7]: 103%; remaining at 1 h, up to 100 µM [4]: 76%; CC50 (HeLa): 82 µM; remaining at 1 h, up to 100 µM [8]: 60% |
| 6.30 | 5.52 | CCCCCCCC(=O)OC([C@H](C[C@@H]1CCNC1=O)NC(=O)[C@H](CC(C)C)NC(=O)OCc1ccccc1)S(=O)(=O)O (some centres undefined) | – |
| 6.22 | 4.98 | CC(=O)OC([C@H](C[C@@H]1CCNC1=O)NC(=O)[C@H](CC(C)C)NC(=O)OCc1ccccc1)S(=O)(=O)O (some centres undefined) | – |
| 7.52 | 7.10 | CC(=O)OC([C@H](C[C@@H]1CCNC1=O)NC(=O)[C@H](CC1CCCCC1)NC(=O)OCc1cccc(Cl)c1)S(=O)(=O)[O-].[Na+] (some centres undefined) | selectivity ratio [2]: > 6670; Drug metabolism [9]: Metabolite_Detected; t1/2 (Serum): 25 min; remaining at 1 h, up to 100 µM [3]: 14%; remaining at 1 h, up to 100 µM [7]: 56%; remaining at 1 h, up to 100 µM [4]: 17%; CC50 (HeLa): > 200 µM; remaining at 1 h, up to 100 µM [8]: 0% |
| 7.70 | 6.40 | O=C(N[C@@H](CC1CCCCC1)C(=O)N[C@@H](C[C@@H]1CCNC1=O)C(OC(=O)C1CCCCC1)S(=O)(=O)O)OCc1cccc(Cl)c1 (some centres undefined) | – |
| – | – | COc1ccc(CCN(C)CCCC(C#N)(c2ccc(OC)c(OC)c2)C(C)C)cc1OC (centres undefined) | remaining at 1 h, up to 100 µM [3]: 30%; remaining at 1 h, up to 100 µM [4]: 41% |
| – | – | CC(=O)CC(c1ccccc1)c1c(O)c2ccccc2oc1=O (centres undefined) [WARFARIN] | fraction unbound at 4 h, up to 100 µM [1]: 0.04; remaining at 1 h, up to 100 µM [3]: 99.6%; remaining at 1 h, up to 100 µM [4]: 95%; fraction unbound at 4 h, up to 100 µM [6]: 0.01 |
